Laboratory results as given in publication PMC10651777 (Blood, 2022).

Experiments:
[1] = Plasma pharmacokinetics at steady state; assay type: in vivo, human; conditions: for Cmax: human, plasma, oral, Mean Cmax, steady state
Outline: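 Patients with relapsed/refractory AML or secondary AML received venetoclax daily on days 1–28 (3–5-day ramp-up to 400, 600 or 800 mg) plus idasanutlin 150, 200 or 400 mg daily or 300 mg twice daily on days 1–5 of 28-day cycles. Noncompartmental analysis of venetoclax plasma concentration–time data; summary statistics of steady-state Cmax and trough. Data from 49 patients across 5 cohorts.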

[2] = tested on: R/R AML and newly diagnosed patients with AML unfit for intensive chemotherapy; conditions: ven monotherapy; cited from earlier work
MIC-1 = conditions: day 5 of treatment, 100 mg daily for 5 days, PV; cited from earlier work
AML = conditions: idasa monotherapy, cited from earlier work
[3] = tested on: Macrophage inhibitory cytokine-1 (MIC-1); assay: Serum MIC-1 ELISA; assay type: in vivo, human; conditions: day 5; idasa 150 to 400 mg daily for 5 days
Outline: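 Serum from patients with relapsed/refractory or secondary AML on venetoclax plus idasanutlin. Idasanutlin was given daily or twice daily on days 1–5 of 28-day cycles. MIC-1 was quantified by a human GDF-15 immunoassay kit (ELISA).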

[4] = Cohort B1.2.1, n = 5, ven 600 mg, idasa 150 mg

Cmax [1, 4] | Impact of the coadministration of idasa on ven pharmacokinetics ([1]; in vivo) | Pharmacokinetics of ven in this combination ([1]; vs historical ven monotherapy) | Cmax ([1]; 400 mg, Cohort B4, n = 8, ven 400 mg, idasa 400 mg) | MIC-1 increases [3] | SMILES | All-grade diarrhea rate [2] | All-grade nausea rate [2] | All-grade vomiting rate [2] | CR/CRi rate (CRc) [2] | Rate of grade ≥3 diarrhea [2] | Rate of grade ≥3 nausea [2] | Plasma MIC-1 levels increase (MIC-1) | All-grade diarrhea rate (AML; 400-800 mg twice daily microprecipitated bulk powder) | All-grade nausea rate (AML) | All-grade vomiting rate (AML) | CR/CRi/MLFS rate (antileukemic response) (AML) | Rate of grade ≥3 diarrhea (AML) | Rate of grade ≥3 nausea (AML)
1450 ng/mL | no significant impact | comparable to ven monotherapy |  |  | CC1(C)CCC(CN2CCN(c3ccc(C(=O)NS(=O)(=O)c4ccc(NCC5CCOCC5)c([N+](=O)[O-])c4)c(Oc4cnc5[nH]ccc5c4)c3)CC2)=C(c2ccc(Cl)cc2)C1 [ven, Venetoclax] | 56% | 59% | 41% | 19% | 6% | 6% |  |  |  |  |  |  | 
3220 ng/mL |  |  | 7110 ng/mL | 10- to 20 fold | COc1cc(C(=O)O)ccc1NC(=O)[C@@H]1N[C@@H](CC(C)(C)C)[C@](C#N)(c2ccc(Cl)cc2F)[C@H]1c1cccc(Cl)c1F [idasa, idasanutlin] |  |  |  |  |  |  | 4.8 fold | 91.3% | 73.9% | 39.1% | 21% | 23.9% | 0%
